# NF-kB expr up: activators of NF-kB expression in neurons, primary screen, cell-based, HTS | human neuronal cells, NF-kB reporter expression; stronger effect = higher value | fold change at 12.5 µM | 190,000 tested, 1.6% active | AID 1239, 2008; in the data active means fold change above about 3.3
# STAT1 act-1: STAT1 signaling activators, primary screen, cell-based, HTS, luciferase reporter. NIH 3T3 STAT1-luciferase reporter, IFN-gamma, luminescence; 100% = IFN-gamma alone, no compound. activation (% of control), % at 5.5 µM. 200,000 tested, 2.6% active. AID 932, 2007;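 active means activation above the screen-wide mean activation plus 3 SD, cut at about 130% in these data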;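 further: raw ratio to IFN-gamma control signal so 100% means no change and 0% no light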
# STAT3 inh: IL-6 driven STAT3 reporter inhibitors, primary screen, U3A cells, luciferase, luminescence, MLSCN library; IL-6 STAT3-luciferase reporter; host cell line lacks STAT1; inhibition, % at 5.5 µM; 190,000 tested, 0.89% active;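 active means inhibition above the mean inhibition across all screened compounds plus 3 SD, cut at about 44% in these data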;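 further: 0% = DMSO only wells and 100% = 100 µM nifuroxazide control wells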
# STAT1 inh: STAT1 signaling inhibitors, primary screen, cell-based, HTS, luciferase reporter. 200,000 tested, 0.35% active. inhibition, % at 5.5 µM. AID 920, 2007. NIH 3T3 STAT1-luciferase reporter, IFN-gamma, luminescence;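 active means inhibition above a set limit, the mean inhibition across all tested compounds plus 3 SD, cut at about 34% in these data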;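 further: 0% = IFN-gamma with DMSO and 100% = IFN-gamma with 300 µM nifuroxazide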
# STAT3 act-1: IL-6 driven STAT3 reporter potentiators, primary screen, U3A cells, luciferase, luminescence, MLSCN library; IL-6 STAT3-luciferase reporter; 100% = signal with IL-6 EC80 alone; activation (% of control), % at 5.6 µM; 190,000 tested, 0.91% active;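 active means activation above the screen-wide mean of compound activation plus 3 SD, cut at about 130% in these data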;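 further: 0% = background luminescence of wells with medium and substrate only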
#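 Material: human U3A cells carrying STAT3-luciferase construct. Measured by: reporter luminescence signal. Timing: compound 1 h, then IL-6 6 h at 37 °C.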
# APP 5'UTR act: activators of APP 5'UTR luciferase reporter, primary screen, SH-SY5Y cells; activation, % at 2 µM; 190,000 tested, 1% active; AID 1276, 2008; SH-SY5Y APP 5'UTR luciferase reporter, luminescence; zero percent = DMSO vehicle wells;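 active means activation above a set limit, based on mean plus 3 SD of controls, cut at about 140% in these data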
# STAT3 act-2: STAT3 reporter potentiators, retest of hits, confirmation, U3A cells, luciferase, luminescence; shares compounds with STAT3 act-1; IL-6 potentiation; U3A cells lack STAT1; 100 means same as IL-6 alone; potentiation (% of control), % at 5.7 µM; 1,200 tested, 64% active;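 active means percent activation of the STAT3 luciferase reporter above a set limit taken from the earlier primary screen, cut at about 130% in these data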;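 further: 0% = background signal of medium plus substrate and 100% = median of IL-6 with DMSO wells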
# NFkB act 2: NF-kB reporter activators in human cells, counter-screen for STAT3 activator project; activation (% of control), % at 5.7 µM; 1,200 tested, 11% active; shares compounds with STAT3 act-1; NF-kappaB reporter activation; AID 1309, 2008; in the data active means activation above about 120%;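 further: reporter induced by TNF-alpha stimulation; 100% = median of stimulated DMSO wells and 0% = no signal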
# STAT1 act-2: STAT1 reporter activators, IFN-gamma induced, counter-screen for STAT3 activator project, cell-based, NIH 3T3, luciferase luminescence | shares compounds with STAT3 act-1 | NIH 3T3 STAT1-luciferase reporter | activation (% of control), % at 5.7 µM | 1,200 tested, 13% active | AID 1318, 2008;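 active means activation above the solvent-only control well mean plus 3 SD, set per screening run, cut at about 120% in these data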;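 further: 100% = IFN-gamma with DMSO median signal so 100% means no change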
# Numbers without * were called inactive; · = not tested or not shown. Most compounds without a hit are left out; they make up all but 4.9% or so of the library.
SMILES,NF-kB expr up,STAT1 act-1,STAT3 inh,STAT1 inh,STAT3 act-1,APP 5'UTR act,STAT3 act-2,NFkB act 2,STAT1 act-2
Cc1cccc(NC(=O)c2ccc(N3CCOCC3)c([N+](=O)[O-])c2)n1,2,117,6,-22,99,65,·,·,·
CC1=C(C#N)C(c2ccccc2O)C(C#N)=C(C)N1,1.1,93,-47,7,143*,32,151*,103,99
COc1ccccc1-c1cc(C(F)(F)F)nc(S(=O)(=O)CCCC(=O)NC(C)C)n1,0.92,79,11,23,93,5,·,·,·
CCC1=NN(C(=O)Cc2ccc(OC)c(OC)c2)C(O)(C(F)(F)F)C1 (stereo not drawn),1.3,106,3,-7,99,10,·,·,·
CCOC(=O)c1cnc(SCC(=O)c2ccc(Cl)cc2)nc1N,1.2,98,10,2,89,11,·,·,·
Oc1c(-c2cc(-c3ccco3)[nH]n2)ccc2ccccc12,8.7*,117,-76,-18,164*,133,166*,154*,116
Nc1c(Br)cc2oc(-c3ccccc3)nc2c1Br,3.4*,112,-62,-13,146*,100,181*,123*,152*
O=S(=O)(c1ccc(Br)cc1)N1CCN(c2ccc3nnc(-c4ccccc4)n3n2)CC1,0.67,100,-69,-1,167*,5,144*,109,101
NNC(=O)c1ccc2ccccc2n1,1.2,98,-38,1,144*,24,141*,105,100
Cc1ccc2cc(CCNC(=O)c3ccco3)c(=O)[nH]c2c1,2.4,128,7,-30,95,47,·,·,·
Cc1cc(Br)ccc1OCC(=O)N1CCCCCC1,1.1,94,-6,6,106,12,·,·,·
C/C(=C\C(=S)Nc1ccccc1)Nc1cccc2ccccc12,1.2,113,-58,-14,155*,-7,142*,109,119
O=Cc1cc2ccccc2nc1SCc1ccc(Cl)cc1,2.8,111,-65,-12,161*,-3,130,101,102
Nc1cccc(S(=O)(=O)Nc2ccccc2)c1,1,98,5,2,97,1,·,·,·
COc1cccc2cc3c(=O)n(-c4ccccc4)nc-3oc12,1.3,98,-45,3,141*,-5,110,98,98
COc1ccc(C)cc1NC(=O)Nc1ccc(Br)cn1,0.93,98,-51,2,144*,5,116,97,98
Cc1sc(NC(=O)/C=C/c2ccc(C(C)C)cc2)c(C#N)c1C,1.2,102,4,-2,98,2,·,·,·
O=[N+]([O-])c1nn(-c2ccc(Cl)cc2)n(O)c1=NCc1ccncc1,0.97,110,17,-11,88,-11,·,·,·
CC(=O)c1ccc(N2C(=O)[C@@H]3C(CCC(N)=O)NC4(C(=O)Nc5c4ccc(Cl)c5C)[C@@H]3C2=O)cc1 (stereo partly drawn),0.96,86,-38,16,137*,0,128,102,91
Cc1cc(O)c(NC(=O)c2ccc(Br)o2)cc1C,1.4,89,-71,12,161*,52,151*,115,95
CCOC(=O)C1(Cc2ccc(OC)cc2)CCN(C(=O)c2cc3ccccc3[nH]2)CC1,1.5,120,-68,-20,156*,57,147*,109,117
CCC(=O)Oc1oc(-c2ccccc2)nc1C=Nc1ccccc1OC,1,101,-50,-1,144*,14,129,115,99
Cc1ccc(Sc2c(C=O)c3ccccc3n2C)cc1,0.77,90,-63,11,157*,4,128,81,87
Cc1nnc(SCc2nnc(-c3ccccc3Br)o2)n1-c1ccccc1,0.98,95,-4,5,106,8,·,·,·
O=C(Nc1ccccc1)Nc1cccc2cccnc12,2.5,121,-62,-23,150*,126,147*,136*,152*
SMILES,NF-kB expr up,STAT1 act-1,STAT3 inh,STAT1 inh,STAT3 act-1,APP 5'UTR act,STAT3 act-2,NFkB act 2,STAT1 act-2
NNC(=O)CSc1cccc2cccnc12,1,101,9,-1,100,40,·,·,·
Cc1ccc(O)c(-c2cc(-c3ccccc3C)[nH]n2)c1,2.8,106,-12,-9,113,55,·,·,·
Cc1nn(C(=O)CNC(=O)c2ccccc2)c(C)c1C,0.91,113,24,-15,87,-8,·,·,·
O=C1Cn2c(nc3ccccc32)N1c1cccc(C(F)(F)F)c1,1.1,98,-37,2,136*,4,115,106,111
CC(=O)Nc1cccc(NC(=O)CSc2ccc(-c3cccnc3)nn2)c1,1.4,105,-51,-5,140*,-2,115,98,106
CC1=C(CC(=O)c2ccccc2)C(=O)c2ccccc2C1=O,0.58,117,-33,-19,138*,28,143*,104,112
Cc1nc2ccccc2c2c1C(=O)N(c1cccc(C(=O)O)c1)C2=O,1.1,97,-6,0,109,17,·,·,·
COc1cc2ncnc(NCCc3ccccc3)c2cc1OC,0.62,84,13,16,90,-23,·,·,·
O=C(CCCC(=O)N/N=C\c1ccccn1)N/N=C\c1ccccn1,1.2,105,-4,-5,102,-9,·,·,·
CCc1cc(CN2CCOCC2)c(NC(=O)c2ccccc2)s1,1.3,104,-46,-5,139*,13,143*,107,110
COc1ccc(S(=O)CC(=O)Nc2ccc(Cl)cc2Cl)cc1 (stereo not drawn),1.1,91,14,9,93,-3,·,·,·
CCC(C)NC(=O)C(NS(=O)(=O)c1cccc2nsnc12)c1ccccc1 (stereo not drawn),1.1,99,-39,1,139*,-6,96,115,117
O=C(NCc1ccncc1)C(=O)N/N=C/c1ccc(OCc2ccccc2)cc1,1.1,102,2,-2,98,38,·,·,·

# High-throughput results deposited in PubChem by several laboratories.
